Results published in ChEMBL document CHEMBL1250478 (J Med Chem, 2010).
Active and inactive are the calls of the source. The rule behind the calls is not given here.

Key:
[1] = test system: Plasmodium falciparum; test: Antiplasmodial activity against synchronized chloroquine-sensitive Plasmodium falciparum D6 infected in NMRI mice (Mus musculus) RBC assessed as inhibition of hemozoin formation at 1000 nM after 24 hrs by colorimetric analysis; assay type: functional, organism-based
How it was run: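 D6 cultures synchronized with sorbitol, held at 1% hematocrit, drug-treated 24 h at 37 °C. Parasites freeze-thawed, then lysed 30 min at 37 °C in saponin/Triton X-100 buffer. Hemozoin pelleted at 215,000 g, washed with acetone and PBS, dissolved 2 h in 0.2 N NaOH. Heme read at A400 (ε 91,000 cm-1M-1) and expressed per parasitized erythrocyte. A 0 h culture gave the baseline.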

[2] = test system: Plasmodium falciparum; test: Antiplasmodial activity against chloroquine-resistant Plasmodium falciparum Dd2 early trophozoites infected in NMRI mice (Mus musculus) RBC assessed as inhibition of hemozoin formation at 100 nM after 24 hrs by microscopic analysis; assay type: functional, organism-based
How it was run: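 D6 and Dd2 cultures synchronized to ring stage with 5% sorbitol, suspended at 1% hematocrit and exposed to drug (from 1 mM stock) for 24 h at 37 °C under 5% O2/5% CO2/90% N2. Giemsa-stained smears examined by microscopy for hemozoin, parasitemia and parasite morphology.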

[3] = test system: Plasmodium berghei; test: Antiplasmodial activity against Plasmodium berghei infected in NMRI mice (Mus musculus) assessed as survival rate at 30 mg/kg, subcutaneously administered as single dose; assay type: functional; conditions: route subcutaneous
How it was run: (§1)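 P. berghei blood diluted in saline to 10^8 parasitized erythrocytes/mL; 0.2 mL given i.v. to groups of 3 female NMRI mice (controls 5). Compounds dosed at 10 ml/kg either once on day 1 (oral gavage or subcutaneous) or orally at 4, 24, 48, 72 h post-infection. Parasitemia read by FACS on 100,000 RBCs from tail blood on day 3 (single dose) or day 4 (quadruple dose). Activity = % reduction versus control mean. Survival monitored to 30 days.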

[4] = Drug level in erythrocytes infected with chloroquine-resistant Plasmodium falciparum Dd2 after 1 hr; conditions: erythrocyte
[5] = test system: Plasmodium falciparum; test: Antiplasmodial activity against synchronized chloroquine-resistant Plasmodium falciparum Dd2 infected in NMRI mice (Mus musculus) RBC assessed as inhibition of hemozoin formation at 1000 nM after 24 hrs by colorimetric analysis; assay type: functional, organism-based
How it was run: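 Sorbitol-synchronized D6 and Dd2 cultures at 1% hematocrit were drug-treated for 24 h at 37 °C. Parasites were freed by freeze-thaw and saponin/Triton lysis buffer (37 °C, 30 min). Hemozoin was pelleted at 215,000 g, washed with acetone and PBS, then dissolved in 0.2 N NaOH. Heme was quantified by A400 (ε 91,000 cm-1M-1) per parasitized erythrocyte. Baseline was taken from 0 h culture.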

[6] = test system: Plasmodium berghei; test: Antiplasmodial activity against Plasmodium berghei infected in NMRI mice (Mus musculus) assessed as survival rate at 30 mg/kg, perorally administered as single dose; assay type: functional; conditions: route oral; how it was run: as §1
[7] = test system: Plasmodium berghei; test: Antiplasmodial activity against Plasmodium berghei infected in NMRI mice (Mus musculus) assessed as survival rate at 30 mg/kg, perorally administered as 4 consecutive doses measured post last dose; assay type: functional; conditions: route oral; how it was run: as §1
[8] = Drug level in NMRI mice (Mus musculus) erythrocytes infected with chloroquine-sensitive Plasmodium falciparum D6 after 1 hr; assay type: ADME, cell-based; conditions: erythrocyte
How it was run: (§2)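 Sorbitol-synchronized mature trophozoites (about 10% parasitemia) in 5 mL complete medium, drug at about 5 µM initial medium concentration. Medium sampled over time and analyzed by C18 HPLC. NH4Cl (10 mM) added 10 min before sampling to release accumulated drug; uptake is the difference from the 1 h level. DV concentration assumes 6 × 10^7 PRBCs and a 4 fL DV. Accumulation ratio is DV/medium concentration.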

[9] = test system: Plasmodium falciparum; test: Antiplasmodial activity against chloroquine-sensitive Plasmodium falciparum D6 early trophozoites infected in NMRI mice (Mus musculus) RBC assessed as inhibition of hemozoin formation at 100 nM after 24 hrs by microscopic analysis; assay type: functional, organism-based
How it was run: (§3)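 Ring-stage D6 parasites synchronized with 5% sorbitol, suspended at 1% hematocrit and drug added from 1 mM stock. Incubated 24 h at 37 °C under 5% O2/5% CO2/90% N2 alongside a no-drug control. Giemsa-stained smears were used for parasitemia and for microscopic examination of hemozoin and parasite morphology.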

[10] = test system: Plasmodium falciparum; test: Ratio of compound IC50 to chloroquine IC50 for chloroquine-resistant Plasmodium falciparum 7G8; assay type: functional
[11] = test system: Plasmodium falciparum; test: Ratio of compound IC50 to chloroquine IC50 for chloroquine-resistant Plasmodium falciparum Dd2; assay type: functional
[12] = test system: Plasmodium falciparum; test: Ratio of compound IC50 to chloroquine IC50 for chloroquine-sensitive Plasmodium falciparum D6; assay type: functional
[13] = Therapeutic index, ratio of IC50 for mice (Mus musculus) spleen lymphocytes to IC50 for chloroquine-resistant Plasmodium falciparum Dd2; assay type: tissue-based; conditions: read-out: Ratio IC50
[14] = target: Heme; test: Binding affinity to heme after 4 hrs by equilibrium binding assay
How it was run: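 Heme stock in NaOH, diluted to 5 µM in 100 mM phosphate buffer pH 5.7 and equilibrated 4 h. Optical titration by successive addition of compound, with pH held within ±0.05. Apparent dissociation constants from nonlinear least-squares fitting, assuming 2:1 heme:drug stoichiometry.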

[15] = Inhibition of beta-hematin formation after 24 hrs; assay type: functional
How it was run: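 40 µM heme in 0.67 M sodium acetate pH 4.8 with 0.0005 g/L Tween20, compound at 0–1000 µM. Incubated 24 h at 37 °C in the dark, then read at 415/630 nm. IC50 taken as (Dmax − Dinitial)/2. Duplicate assays, run twice.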

[16] = test system: Plasmodium berghei; test: Antiplasmodial activity against Plasmodium berghei infected in NMRI mice (Mus musculus) assessed as survival rate at 44 mg/kg, perorally administered as 4 consecutive doses measured post last dose; assay type: functional; conditions: route oral; how it was run: as §1
[17] = test system: Plasmodium berghei; test: Antiplasmodial activity against Plasmodium berghei infected in NMRI mice (Mus musculus) assessed as parasitaemia level at 44 mg/kg, perorally administered as 4 consecutive doses measured after 4 days post last dose relative to control; assay type: functional; conditions: route oral
[18] = Drug level in chloroquine-sensitive Plasmodium falciparum D6 digestive vacuole assessed as ratio of drug level in vacuole to medium at 5 uM after 1 hr; assay type: ADME; conditions: plasmodium falciparum d6, 1 h; how it was run: as §2
[19] = test system: Plasmodium berghei; test: Antiplasmodial activity against Plasmodium berghei infected in NMRI mice (Mus musculus) assessed as parasitaemia level at 30 mg/kg, perorally administered as single dose measured after 3 days relative to control; assay type: functional; conditions: route oral; how it was run: as §1
[20] = Drug level in chloroquine-sensitive Plasmodium falciparum Dd2 digestive vacuole assessed as ratio of drug level in vacuole to medium at 5 uM after 1 hr; assay type: ADME; conditions: plasmodium falciparum dd2, 1 h, in the assay text read “chloroquine-resistant” for “chloroquine-sensitive”; how it was run: as §2
[21] = test system: Plasmodium berghei; test: Antiplasmodial activity against Plasmodium berghei infected in NMRI mice (Mus musculus) assessed as parasitaemia level at 30 mg/kg, perorally administered as 4 consecutive doses measured after 3 days post last dose relative to control; assay type: functional; conditions: route oral; how it was run: as §1
[22] = Drug level in chloroquine-sensitive Plasmodium falciparum D6 digestive vacuole after 1 hr; assay type: ADME; conditions: plasmodium falciparum d6, 1 h; how it was run: as §2
[23] = test system: Plasmodium berghei; test: Antiplasmodial activity against Plasmodium berghei infected in NMRI mice (Mus musculus) assessed as parasitaemia level at 30 mg/kg, subcutaneously after 3 days relative to control; assay type: functional; conditions: route subcutaneous; how it was run: as §1
[24] = test system: Plasmodium falciparum; test: Inhibition of hemozoin formation in early trophozoites of chloroquine-sensitive Plasmodium falciparum D6 infected in RBC assessed as enlarged digestive vacuole at 100 nM after 24 hrs by microscopic analysis; assay type: functional, organism-based; how it was run: as §3
[25] = Solubility of the compound; assay type: physicochemical

SMILES | Ratio IC50 [10] | Ratio IC50 [11] | Ratio IC50 [12] | selectivity ratio [13] | Kd [14] [µM] | IC50 [15] [µM] | further results
CCN(CC)CCCC(C)Nc1ccnc2cc(Cl)ccc12 (stereo unspecified) [CHLOROQUINE] |  |  |  |  |  |  | inhibition [1]: Active; inhibition [2]: inactive; Survival [3]: 10 days; Drug uptake [4]: 0.5 ×10⁻⁸ mol; inhibition [5]: Active; Survival [6]: 9 days; Survival [7]: 23 days; Drug uptake [8]: 0.7 ×10⁻⁸ mol; inhibition [9]: inactive
OCCN1CCN(C(c2ccccc2)c2ccccc2)CC1 | >2500 | >2500 | >2500 | > 50 |  |  | 
CN(CCCN1c2ccccc2CCc2ccccc21)CCNc1ccnc2cc(Cl)ccc12 | 21 | 5.2 | 3.6 | 269 | 7.3 | 10 | 
Clc1ccc2c(NCCN3CCC(NC(c4ccccn4)c4ccccn4)CC3)ccnc2c1 | 7.4 | 3.9 | 1.1 | 7310 | 1 | 2 | Survival [16]: >30 days; Activity [17]: >99.9%
Clc1ccc2c(NCCCN3CCCN(C(c4ccccc4)c4ccccc4)CC3)ccnc2c1 | 15 | 4.1 | 4.8 | 171 |  |  | 
Clc1ccc2c(NCCCN3CCN(CC(c4ccccc4)c4ccccc4)CC3)ccnc2c1 | 3.4 | 3.3 | 0.5 | 6970 |  |  | 
CN(CCCNc1ccnc2cc(Cl)ccc12)CCCN1c2ccccc2CCc2ccccc21 | 4 | 5.3 | 2.9 | 132 | 8.6 | 9 | Ratio [18]: 32000; Activity [19]: <40%; Survival [3]: 7 days; Ratio [20]: 38000; Drug uptake [4]: 1.8 ×10⁻⁸ mol; Survival [6]: 3 days; Survival [7]: 8 days; Activity [21]: 96%; Drug uptake [22]: 65000 µM; Drug uptake [8]: 1.6 ×10⁻⁸ mol; inhibition [9]: inactive; Activity [23]: 92%; inhibition [24]: Active
Clc1ccc(C(c2ccccc2)N2CCCN(CCCNc3ccnc4cc(Cl)ccc34)CC2)cc1 (stereo unspecified) | 22 | 5.7 | 6.6 | 158 |  |  | 
Clc1ccc2c(NCCCN3CCNCC3)ccnc2c1 |  | 6.8 | 4.3 | 3380 |  |  | 
Clc1ccc2c(NCCCN3CCN(C4C5CC6CC(C5)CC4C6)CC3)ccnc2c1 (stereo unspecified) | 10 | 1.8 | 0.8 | 69400 | 2.5 | 14 | 
Fc1ccc(C(c2ccc(F)cc2)N2CCN(CCCNc3ccnc4cc(Cl)ccc34)CC2)cc1 | 34 | 2.4 | 2 | 1710 |  |  | 
Clc1ccc(C(c2ccccc2)N2CCN(CCNc3ccnc4cc(Cl)ccc34)CC2)cc1 (stereo unspecified) | 10 | 2 | 2.6 | 700 |  |  | 
Clc1ccc(C(c2ccccc2)N2CCN(CCCNc3ccnc4cc(Cl)ccc34)CC2)cc1 (stereo unspecified) | 12 | 3.5 | 3.2 | 229 |  |  | 
Clc1ccc2c(NCCCN3CCCN(C4c5ccccc5-c5ccccc54)CC3)ccnc2c1 | 56 | 15 | 21 | 167 |  |  | 
Clc1ccc2c(NCCCN3CCN(C(c4ccccc4)c4ccccc4)CC3)ccnc2c1 | 11 | 2.6 | 1.9 | 423 | 3 | 3.5 | 
Clc1ccc2c(NCCCCN3CCN(C(c4ccccc4)c4ccccc4)CC3)ccnc2c1 | 7.2 | 1.3 | 1.3 | 846 |  |  | 
Clc1ccc2c(NCCN3CCCN(C4c5ccccc5-c5ccccc54)CC3)ccnc2c1 | 41 | 9.6 | 9.2 | 260 |  |  | 
Clc1ccc2c(NCCN3CCN(C(c4ccccc4)c4ccccc4)CC3)ccnc2c1 | 4.3 | 3.6 | 1 | 528 | 3.3 | 2.5 | Activity [19]: >99.9%; Survival [3]: 3 days; Survival [6]: 8 days; Survival [7]: 16 days; Activity [21]: >99.9%; Activity [23]: <40%
Clc1ccc2c(NCCCN3CCN(C(c4ccccc4)(c4ccccc4)c4ccccc4)CC3)ccnc2c1 | 10 | 4.2 | 2 | 13600 | 5.4 |  | Activity [19]: 99.7%; solubility [25]: Insoluble; Survival [3]: 3 days; Survival [6]: 7 days; Survival [7]: 20 days; Activity [21]: >99.9%; Activity [23]: <40%
